Reference: article PMC11865470 (Communications Biology, 2025)

What was measured:
Type in all cases: cell-based
Otop1 channels = Otop1 channels (Mus musculus, UniProt Q80VM9); test: patch-clamp, pH 8.5-evoked Otop1 currents with preincubated HIMOP; settings: 10 μM, preincubated at pH 7.4 for 2 min; 0 mV
Summary of the method: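 Mouse Otop1 was expressed with EGFP in PAC-knockout HEK293T cells and whole-cell recorded with Cs-aspartate pipette solution (pH 7.3). Test compound was preincubated with cells at pH 7.4 (NMDG-Cl bath, 10 mM HEPES) for 2 min, then pH 8.5 stimulus applied (NMDG-Cl bath, 10 mM Tris).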

[1] = biological target: T1, mouse Otop1 (mOtop1) channels (Mus musculus, UniProt Q80VM9); test: whole-cell patch-clamp, peak currents: current density and "on-cell" analysis; settings: for effect on mOtop1 current density: 10 μM
T1 sequence (Q80VM9 1-600): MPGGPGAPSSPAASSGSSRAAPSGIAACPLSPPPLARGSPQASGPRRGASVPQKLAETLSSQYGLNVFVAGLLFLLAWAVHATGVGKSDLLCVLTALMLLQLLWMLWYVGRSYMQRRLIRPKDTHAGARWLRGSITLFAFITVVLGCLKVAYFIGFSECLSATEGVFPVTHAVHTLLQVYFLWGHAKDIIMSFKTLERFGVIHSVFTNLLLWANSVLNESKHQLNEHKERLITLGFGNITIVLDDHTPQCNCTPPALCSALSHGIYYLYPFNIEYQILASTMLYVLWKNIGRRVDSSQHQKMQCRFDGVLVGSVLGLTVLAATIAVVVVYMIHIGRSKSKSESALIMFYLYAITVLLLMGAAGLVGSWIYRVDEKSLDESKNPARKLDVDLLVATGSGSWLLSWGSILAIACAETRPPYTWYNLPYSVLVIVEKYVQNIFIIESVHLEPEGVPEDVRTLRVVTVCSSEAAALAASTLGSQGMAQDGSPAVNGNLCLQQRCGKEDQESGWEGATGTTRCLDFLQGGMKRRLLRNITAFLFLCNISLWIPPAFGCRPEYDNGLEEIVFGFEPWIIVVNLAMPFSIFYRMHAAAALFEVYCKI

[2] = biological target: T1, mouse Otop1 (mOtop1) channels; settings: 10 μM MFaN; pH 5.5
[3] = biological target: T1, mouse Otop1 (mOtop1) channels; test: activation time constant; settings: 10 μM; before or concurrently with pH 5.5 stimulus
[4] = biological target: T1, mouse Otop1 (mOtop1) channels; test: reversal potential; settings: 10 μM; pH 5.5; bath NMDG+, Na+, K+ or Cs+
mOtop1 E226A = mOtop1 E226A (Mus musculus, UniProt Q80VM9, E226A); test: patch-clamp, mOtop1 mutant; settings: 10 μM; pH 5.5
Sequence of mOtop1 E226A (Q80VM9 whole entry E226A): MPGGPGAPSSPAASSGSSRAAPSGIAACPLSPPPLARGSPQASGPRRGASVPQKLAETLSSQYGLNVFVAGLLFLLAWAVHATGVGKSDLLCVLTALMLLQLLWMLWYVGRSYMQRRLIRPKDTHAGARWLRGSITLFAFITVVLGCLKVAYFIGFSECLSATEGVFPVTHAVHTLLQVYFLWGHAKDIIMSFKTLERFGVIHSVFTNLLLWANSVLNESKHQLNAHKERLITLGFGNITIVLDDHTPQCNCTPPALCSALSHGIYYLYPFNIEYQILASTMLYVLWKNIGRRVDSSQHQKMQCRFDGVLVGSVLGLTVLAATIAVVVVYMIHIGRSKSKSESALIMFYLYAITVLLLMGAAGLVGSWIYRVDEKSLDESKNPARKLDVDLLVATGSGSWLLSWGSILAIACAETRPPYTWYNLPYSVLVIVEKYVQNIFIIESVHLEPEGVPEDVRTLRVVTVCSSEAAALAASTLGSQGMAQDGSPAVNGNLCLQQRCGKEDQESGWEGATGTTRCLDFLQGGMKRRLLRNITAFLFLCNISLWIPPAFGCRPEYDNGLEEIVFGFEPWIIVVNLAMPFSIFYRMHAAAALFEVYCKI
Summary of the method: (§1)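 Alanine-substituted mOtop1 mutants were co-transfected (2.5 μg channel plus 0.5 μg EGFP plasmid, Lipofectamine 2000) into PAC-knockout HEK293T cells. Whole-cell recording 16–24 h after seeding on PLL coverslips. Pipette (mM): 120 Cs-aspartate, 15 CsCl, 2 Mg-ATP, 5 EGTA, 2.4 CaCl2, 10 HEPES, pH 7.3. Bath (mM): 160 NMDG-Cl, 2 CaCl2, 10 MES, pH 5.5, with 10 μM test compound. Response compared with wild-type mOtop1.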

mOtop1 E229A = mOtop1 E229A (Mus musculus, UniProt Q80VM9, E229A); test: patch-clamp, mOtop1 mutant; settings: 10 μM; pH 5.5
Sequence of mOtop1 E229A (Q80VM9 whole entry E229A): as the sequence (Q80VM9 whole entry E226A) above, with A226E, E229A counted along it
Summary of the method: as §1

mOtop1 I239A = mOtop1 I239A (Mus musculus, UniProt Q80VM9, I239A); test: patch-clamp, mOtop1 mutant; settings: 10 μM; pH 5.5
Sequence of mOtop1 I239A (Q80VM9 whole entry I239A): as the sequence (Q80VM9 whole entry E226A) above, with A226E, I239A counted along it
Summary of the method: as §1

mOtop1 T240A = mOtop1 T240A (Mus musculus, UniProt Q80VM9, T240A); test: patch-clamp, mOtop1 mutant; settings: 10 μM; pH 5.5
Sequence of mOtop1 T240A (Q80VM9 whole entry T240A): as the sequence (Q80VM9 whole entry E226A) above, with A226E, T240A counted along it
Summary of the method: as §1

mOtop1 I241A = mOtop1 I241A (Mus musculus, UniProt Q80VM9, I241A); test: patch-clamp, mOtop1 mutant; settings: 10 μM; pH 5.5
Sequence of mOtop1 I241A (Q80VM9 whole entry I241A): as the sequence (Q80VM9 whole entry E226A) above, with A226E, I241A counted along it
Summary of the method: as §1

mOtop1 L243A = mOtop1 L243A (Mus musculus, UniProt Q80VM9, L243A); test: patch-clamp, mOtop1 mutant; settings: 10 μM; pH 5.5
Sequence of mOtop1 L243A (Q80VM9 whole entry L243A): as the sequence (Q80VM9 whole entry E226A) above, with A226E, L243A counted along it
Summary of the method: as §1

mOtop1 D244A = mOtop1 D244A (Mus musculus, UniProt Q80VM9, D244A); test: patch-clamp, mOtop1 mutant; settings: 10 μM; pH 5.5
Sequence of mOtop1 D244A (Q80VM9 whole entry D244A): as the sequence (Q80VM9 whole entry E226A) above, with A226E, D244A counted along it
Summary of the method: as §1

mOtop1 H246A = mOtop1 H246A (Mus musculus, UniProt Q80VM9, H246A); test: patch-clamp, mOtop1 mutant; settings: 10 μM; pH 5.5
Sequence of mOtop1 H246A (Q80VM9 whole entry H246A): as the sequence (Q80VM9 whole entry E226A) above, with A226E, H246A counted along it
Summary of the method: as §1

mOtop1 R554Q = mOtop1 R554Q (Mus musculus, UniProt Q80VM9, R554Q); test: patch-clamp, mOtop1 mutant; settings: Fig 5G, H
Sequence of mOtop1 R554Q (Q80VM9 whole entry R554Q): as the sequence (Q80VM9 whole entry E226A) above, with A226E, R554Q counted along it

mOtop1 R554C = mOtop1 R554C (Mus musculus, UniProt Q80VM9, R554C); test: patch-clamp, mOtop1 mutant; settings: Fig 5G, H
Sequence of mOtop1 R554C (Q80VM9 whole entry R554C): as the sequence (Q80VM9 whole entry E226A) above, with A226E, R554C counted along it

mOtop1 R554E = mOtop1 R554E (Mus musculus, UniProt Q80VM9, R554E); test: patch-clamp, mOtop1 mutant; settings: Fig 5G, H
Sequence of mOtop1 R554E (Q80VM9 whole entry R554E): as the sequence (Q80VM9 whole entry E226A) above, with A226E, R554E counted along it

mOtop1 R554K = mOtop1 R554K (Mus musculus, UniProt Q80VM9, R554K); test: patch-clamp, mOtop1 mutant; settings: Fig 5G, H
Sequence of mOtop1 R554K (Q80VM9 whole entry R554K): as the sequence (Q80VM9 whole entry E226A) above, with A226E, R554K counted along it

mOtop1 R554H = mOtop1 R554H (Mus musculus, UniProt Q80VM9, R554H); test: patch-clamp, mOtop1 mutant; settings: Fig 5G, H
Sequence of mOtop1 R554H (Q80VM9 whole entry R554H): as the sequence (Q80VM9 whole entry E226A) above, with A226E, R554H counted along it

Row | effect on pH 8.5-evoked Otop1 currents (Otop1 channels) | EC50 [1] [µM] | effect on mOtop1 current density ([1]; pH 5.5, Fig 4A) | effect on mOtop1 current density ([1]; pHs ranging from 4.5 to 6.0) | effect on inhibition of mOtop1 by Zn2+ [2] | effect on the activation rate of mOtop1 channels [3] | effect on Vrev of the mOtop1 channel [4] | response of mutant to MFaN compared to wild-type mOtop1 (mOtop1 E226A) | response of mutant to MFaN compared to wild-type mOtop1 (mOtop1 E229A) | response of mutant to MFaN compared to wild-type mOtop1 (mOtop1 I239A) | response of mutant to MFaN compared to wild-type mOtop1 (mOtop1 T240A) | response of mutant to MFaN compared to wild-type mOtop1 (mOtop1 I241A) | response of mutant to MFaN compared to wild-type mOtop1 (mOtop1 L243A) | response of mutant to MFaN compared to wild-type mOtop1 (mOtop1 D244A) | response of mutant to MFaN compared to wild-type mOtop1 (mOtop1 H246A) | effect of mutation on MFaN's potentiation effect vs WT mOtop1 (mOtop1 R554Q) | effect of mutation on MFaN's potentiation effect vs WT mOtop1 (mOtop1 R554C) | effect of mutation on MFaN's potentiation effect vs WT mOtop1 (mOtop1 R554E) | effect of mutation on MFaN's potentiation effect vs WT mOtop1 (mOtop1 R554K) | effect of mutation on MFaN's potentiation effect vs WT mOtop1 (mOtop1 R554H) | Compound
1 | significantly enhanced | – | – | – | – | – | – | – | – | – | – | – | – | – | – | – | – | – | – | – | CC(C)c1noc2ncc(C(=O)c3ccccc3O)cc12 [HIMOP, (2-hydroxyphenyl)-(3-propan-2-yl-5-isoxazolo[5,4-b]pyridinyl)methanone]
2 | – | 9.2 ± 0.6 | significantly increased | significantly increased | without affecting | had no effect | did not change | markedly reduced | significantly enhanced | markedly reduced | markedly reduced | markedly reduced | significantly enhanced | markedly reduced | significantly enhanced | eliminated | eliminated | eliminated | did not affect | reduced | Cc1ccc(C(=O)Nc2ccc3ccccc3c2)o1 [MFaN, 5-methyl-N-2-naphthyl-2-furamide]
